This note sets out measurements from ChEMBL document CHEMBL4014332, “Multitargeted Imidazoles: Potential Therapeutic Leads for Alzheimer's and Other Neurodegenerative Diseases” (J Med Chem, 2017).

By inhibition is commonly meant the share of the control response that was lost under treatment. Read a high inhibition as a strong effect.

For data set [1], the species on record is Homo sapiens. The experiment in a line: Induction of microtubule stabilization in human QBI293 cells assessed as increase in acetylated tubulin levels at 1 uM after 4 hrs by ELISA relative to control. The format is cell-based. The method, boiled down: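 QBI-293 cells grown in DMEM/10% FBS at 37 °C, 5% CO2, plated 6 × 10⁵ cells/well overnight, then treated with vehicle or compound (1 and 10 μM) for 4 h. Lysis was in RIPA with protease inhibitors, 1 mM PMSF and 1 μM TSA, followed by 100000g spin for 30 min. Acetylated α-tubulin was measured by ELISA on BCA-quantified supernatant, reported as fold change vs DMSO, at least triplicate, t test.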

Data set [2] is described as follows: Change in total alpha-tubulin levels in human QBI293 cells at 10 uM after 4 hrs by ELISA relative to control. Type of data set: cell-based. The note with it: qbi293, 4 h. A digest of the protocol:
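QBI-293 cells grown in DMEM/10% FBS at 37 °C, 5% CO2, plated 6 × 10⁵ cells/well, left overnight, then given vehicle or compound (1 and 10 μM) for 4 h. Cells were lysed in RIPA with protease inhibitors, 1 mM PMSF and 1 μM TSA, then spun at 100000g for 30 min. Total α-tubulin was measured by ELISA, normalized by BCA protein, expressed as fold change vs DMSO, triplicate, two-tailed unpaired t test.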

For data set [3], the species on record is Rattus norvegicus. The experiment in a line: Inhibition of 5-LOX-mediated LTB4 production in arachidonic acid-stimulated RBL1 cells at 10 uM preincubated for 2 hrs followed by A23187 induction for 15 mins by LC/MS/MS analysis relative to control. A digest of the protocol:
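RBL-1 cells grown in RPMI/10% FBS, plated 9 × 10⁵ cells/well, held 2 h at 37 °C, then given compound for 2 h (screen at 10 μM, then concentration–response in triplicate). Stimulation was 12 μM A23187 for 15 min. Supernatants were extracted with MeOH/0.01% BHT and LTB₄ quantified by UPLC-MS/MS in negative ion mode.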

The nature of data set [4]: Change in total alpha-tubulin levels in human QBI293 cells at 1 uM after 4 hrs by ELISA relative to control. The note with it: qbi293, 4 h. (In general: In an ELISA, binding on a coated surface is turned into a signal by an enzyme label.)

`COc1ccc(F)c(-c2c(Cl)nc(Cl)n2-c2ccc(Cl)cc2)c1F`: the results for the fold change (FC) in data set [1] and in data set [2] were 5.1 and 0.9, respectively. This compound also came in with an inhibition in data set [3] of 88%. Also, the FC in data set [4] amounted to 0.4.
The corresponding values for `COc1cc(F)c(-c2c(Cl)nc(C)n2-c2ccc(Cl)cc2)c(F)c1` are 7.1, 0.6, 88% and 0.3.
Turning to `Cc1ccc(F)c(-c2cnc(Cl)n2-c2ccc(Cl)cc2)c1F`, the “fold change (FC)” value in data set [2] is 0.8. The compound further registered an inhibition in data set [3] of 69%. This compound also displayed an FC in data set [4] of 0.9.
With `Fc1cccc(F)c1-c1cncn1-c1ccc(Cl)cc1`, the “fold change (FC)” value in data set [2] was 1.2. In data set [3], the inhibition stood at 46%.
`Cc1nc(C)n(-c2ccc(Cl)cc2)c1-c1c(F)cccc1F`: in data set [2], the “fold change (FC)” value is 1.2. This compound also gave an inhibition in data set [3] of 40%.
Regarding `Cc1nc(Cl)c(-c2c(F)ccc(F)c2F)n1-c1ccc(Cl)c(F)c1`, the fold change (FC) in data set [1] was found to be 3.9; in data set [2], 0.8. Further, the inhibition in data set [3] is 75%. In data set [4], this compound returned an FC of 0.7.
For `C[C@H](Nc1c(-c2c(F)cc(F)cc2F)c(Cl)nc2ncnn12)C(F)(F)F`, the fold change (FC) in data set [1] was 2.5. Also, in data set [4], the Activity entry is “Non-Toxic”.
For the compound `COc1cc(F)c(-c2c(Cl)nc(Cl)n2-c2ccc(Cl)cc2)c(F)c1`, the fold change (FC) was determined as 3.3 in data set [1] and 0.6 in data set [2]. Also, the inhibition in data set [3] is 38%. Further, in data set [4], the FC is on record as 0.3.
`CCc1nc(Cl)c(-c2c(F)cccc2F)n1-c1ccc(Cl)cc1`: in data set [1], the fold change (FC) amounted to 1.8. For the same compound, the inhibition in data set [3] was 81%. Also, in data set [4], the Activity result is listed as “Non-Toxic”.
`Cc1nc(Cl)c(-c2c(F)ccc(Cl)c2F)n1-c1ccc(Cl)cc1`: the fold change (FC) in data set [1] came out at 1.7. The inhibition in data set [3] is 84%. Besides, the FC in data set [4] was found to be 0.6.
Take `C[C@H](Nc1c(-c2c(F)cc(OCCCN(C)C)cc2F)c(Cl)nc2ncnn12)C(F)(F)F`: the fold change (FC) came to 6 in data set [1] and 0.7 in data set [2]. The compound also registered an FC in data set [4] of 0.4.
In the case of `Cc1nc(Cl)c(-c2c(F)cccc2F)n1-c1ccc(Cl)cc1`, the fold change (FC) in data set [1] was determined as 2.5. The same compound gave an inhibition in data set [3] of 87%. For the same compound, the FC in data set [4] stood at 0.8.
